CRFBP-R2 agonist = agonists of human CRF-binding protein/CRF-R2 receptor complex; AID 588473; hit rate 0.46% among 350,000; activation, % at 13.2 µM; HEK293 CRF-R2/CRF-BP, calcium dye fluorescence (FLIPR); percent of saturating CRF peptide response;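 active means activation of at least 50%, plus an integration ratio under a set limit after plate pattern correction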;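 further: plate controls were neutral control wells without compound for no effect and CRF at EC100 for full effect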
Tn6 DDE FP = inhibitors of Tn6 peptide binding to human fibrin DD(E); P02675; Fibrin DD(E) TRITC-Tn6 fluorescence polarization displacement; inhibition, % at 8.3 µM; hit rate 0.21% among 370,000; AID 720509;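 active means inhibition above a per-campaign cutoff: mean of compounds within control limits plus 3 SD, cut at about 15% in these data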;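 further: 0% = median of all compound wells on the plate and 100% = blocking peptide control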
CendR NRP1 mod = modulators of CendR peptide binding to human neuropilin-1; O14786; FAM-RPARPAR peptide binding to NRP-1, fluorescence polarization; hit rate 0.85% among 360,000; inhibition, % at 25 µM;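 active means inhibition or corrected inhibition above about 18%, plus a signal ratio from 0.5 to 1.5, limit read from the data, passing the limit was not always enough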
CRFBP-R2 block = blocks CRF-induced signaling of the CRF-BP/CRF-R2 complex. HEK293 CRF-R2/CRF-BP, CRF-induced calcium fluorescence. inhibition, % at 11.8 µM. hit rate 0.59% among 350,000. AID 588475;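 active means inhibition of the ligand-induced calcium signal above about 50% at the single tested concentration, limit read from the data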
DDE Tn7 FP inh = DD(E)-Tn7 binding inhibition, primary FP screen. P02675. FP displacement of FITC-Tn7 peptide from fibrin DD(E); 0% = median of compound wells per plate. inhibition, % at 8.3 µM. hit rate 0.13% among 370,000;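 active means inhibition above the mean of compounds falling within the control limits plus 3 SD of them, cut at about 14% in these data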;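 further: 0% = plate median of compound wells and 100% = 10 µM Aha-Tn7 peptide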
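Assay system: Human fibrin DD(E) protein | Medium: Tris buffer with calcium and detergent, pH 7.8 | Reagent: 0.1 µM fluorescent Tn7 | Compound dosing: Single point at 8.3 µM | Times: 10 min preincubation, 3 h with tracer, room temperature | Detection: Fluorescence polarization of the labelled Tn7 tracer | Controls: Aha-Tn7 high control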
KLK7 zymogen act = proKLK7 (human) activation, primary screen; AID 652039; hit rate 0.9% among 370,000; activation, % at 7 µM; P49862; purified proKLK7, EDANS-DABCYL substrate fluorescence; 100% is mature enzyme control, 0% vehicle;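 active means activation above the mean of all tested compounds plus 3 SD, computed per campaign excluding outliers beyond control limits, cut at about 13% in these data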
Target sequence (P49862 whole entry, looked up): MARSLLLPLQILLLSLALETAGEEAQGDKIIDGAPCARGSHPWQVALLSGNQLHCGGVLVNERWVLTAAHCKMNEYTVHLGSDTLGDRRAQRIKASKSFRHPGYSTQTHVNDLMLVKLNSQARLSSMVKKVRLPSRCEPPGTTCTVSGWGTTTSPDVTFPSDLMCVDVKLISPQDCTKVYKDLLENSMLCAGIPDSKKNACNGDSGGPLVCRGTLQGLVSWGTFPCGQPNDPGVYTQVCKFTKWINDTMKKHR
KLK7 act conf = confirmation of human kallikrein-7 zymogen activators. purified proKLK7, EDANS-DABCYL substrate fluorescence; scaled: vehicle 0, mature enzyme 100. hit rate 68% among 3,200. shares compounds with KLK7 zymogen act. activation, % at 7 µM;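 active means activation, as change over the incubation, above the mean of all tested compounds plus 3 SD, cut at about 13% in these data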
EDANS interfere = optically interferes with EDANS-DABCYL signal, flagging KLK7 hits; shares compounds with KLK7 zymogen act; activation, % at 7 µM; EDANS-DABCYL substrate fluorescence interference, no enzyme, 4 h; solvent 0%, active enzyme control 100%; hit rate 80% among 3,200;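 active means activation above the all-compound mean plus 3 SD, ignoring values outside control-based bounds, cut at about 4.8% in these data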;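 further: value is the 4 h activation minus the activation read at time zero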
K7 EDANS ctr = counter-screen for kallikrein-7 activators: EDANS-DABCYL interference, dose response | shares compounds with KLK7 zymogen act | EDANS-DABCYL peptide fluorescence interference, no enzyme | EC50, µM | hit rate 20% among 250 | AID 720493;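 active means compounds that raise the fluorescence signal in this interference counterscreen, with EC50 at or below 10 µM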;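 further: intact quenched peptide substrate alone read at 355 nm excitation and 520 nm emission; signal is fluorescence gain from T0 to T4 after four hours at room temperature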
Numbers without * were called inactive; x = no result shown; + = active, no number. An excerpt weighted towards active compounds, which were near 2.9% of everything screened.

SMILES	CRFBP-R2 agonist	Tn6 DDE FP	CendR NRP1 mod	CRFBP-R2 block	DDE Tn7 FP inh	KLK7 zymogen act	KLK7 act conf	EDANS interfere	others
Cc1ccc(-c2cn3cccnc3n2)cc1NC(=O)c1cccs1	0.1	0.5	-0.9	16.1	-0.2	33.0*	35.2*	39.0*
Oc1ccc2c(c1)OCC1(O)Cc3cc(O)c(O)cc3C21 (stereo not drawn)	34.8	+	18.6	-24.7	28.3*	15.8*	58.2*	57.1*
CC[C@]12c3[nH]c4cc(-c5ccco5)ccc4c3CCN1C(=O)[C@@H](CC(=O)NCc1ccco1)C[C@@H]2C(=O)N1CCN(C(=O)c2ccco2)CC1	0.4	1.6	-17.2	-3.8	0.5	133.5*	95.5*	103.8*
Cc1oc2c(cc(NS(=O)(=O)c3ccc4c5c(cccc35)C(=O)N4)c3ccccc32)c1C(=O)OC(C)C	-0.8	-10.7	-14.3	-28.7	3.5	23.9*	56.9*	52.6*
Brc1ccc2nc(-c3ccc(CN4CCC5(CC4)CNc4ccccc45)cc3)c(-c3ccccc3)nc2c1	x	-0.4	x	x	-4.3	-0.7	x	x
Nc1ccc2cc3[nH]c4cc(N)ccc4c3nc2c1	175.4*	-11.4	140.3	-130.1	-9.0	86.0*	74.8*	75.1*
COC(=O)[C@H]1C[C@@]2(C#N)c3ccccc3N(C(=O)OC(C)(C)C)[C@H]2N1C(=O)OC(C)(C)C	x	-3.8	x	x	-5.1	0.7	x	x
CCC[C@H]1[C@@H](NCc2cccs2)CC[C@@]23CCCN2C(=O)CCC[C@@H]13	x	-2.4	x	x	0.2	x	x	x
CN1C=CC2=C(C#N)C(N)C(C#N)(C#N)[C@H](c3ccccc3)[C@H]2C1 (stereo partly drawn)	38.7	-3.7	23.4*	-14.1	-0.1	38.9*	22.0*	18.1*	K7 EDANS ctr=>69.5
O=C(O)CCC(=O)c1cccc2ccccc12	-0.3	-4.8	11.9	7.7	1.0	0.7	x	x
CC(=O)N1c2ccccc2C(C)=NCC1C(=O)NC1CCCCC1 (stereo not drawn)	x	-2.7	x	x	-7.1	0.1	x	x
COc1ccc2c(c1)[C@@]1(OCCC=C[C@H]1C)C(=O)N2Cc1ccccc1C(F)(F)F	x	3.8	x	x	7.1	0.2	x	x
COc1ccc(OC)c(/C=C/C(=O)N(C)CC(=O)Nc2cc(C)ccc2C)c1	-0.9	-5.2	-11.9	0.5	4.2	21.1*	0.7	8.4*
Cc1cc(NCCCN(C)C)n2nc(-c3cccs3)cc2n1	-0.8	-2.7	-1.3	2.5	-0.8	2.2	x	x
COP(N)(=O)C(CC(C)C)NC(=O)OCc1ccccc1 (stereo not drawn)	x	-2.4	x	x	4.8	-0.4	x	x
CC(C)Cn1c(N)c(C(=O)COC(=O)c2nccnc2N)c(=O)n(C)c1=O	-1.7	1.2	11.7	1.2	-0.2	13.2*	4.3	1.1
CCCC(=O)N1CCC1(C)C(=O)Nc1ccc2nccnc2c1 (stereo not drawn)	x	5.1	-6.9	x	-1.4	12.6*	8.2	8.5*
CCOc1ccc(S(=O)(=O)NCc2ccco2)c2ccccc12	-1.1	1.8	-8.1	-26.5	-7.3	-0.9	x	x
COc1ccc(-c2cc(C(=O)OCC(=O)N(C)C)c3ccccc3n2)cc1	0.0	-3.1	-3.8	6.1	-2.2	50.4*	38.7*	42.6*
O=C(c1cccs1)N1C(=O)c2cccc3cccc1c23	0.6	2.9	2.7	19.2	9.2	31.9*	-1.4	-11.9
CCCCCCCCN1CCS(=O)(=O)N(Cc2ccccc2)C(C(=O)OC)C1 (stereo not drawn)	x	-13.6	x	x	2.3	0.4	x	x
CCOC(=O)c1cnc2c(C(=O)OC)cccc2c1NCc1ccco1	0.7	-5.2	4.4	9.9	3.3	14.3*	14.6*	7.3*	K7 EDANS ctr=>69.5
